Results reported in ChEMBL document CHEMBL4177580, “New 5-HT1A, 5HT2A and 5HT2C receptor ligands containing a picolinic nucleus: Synthesis, in vitro and in vivo pharmacological evaluation” (Bioorg Med Chem, 2017).
Active and inactive are the calls of the source. The calls are words filed in the database; no cut-off is given here.

What was measured:
[1] = target: T1, 5-hydroxytryptamine receptor 2C (Rattus norvegicus, UniProt P08909); assay: Displacement of [3H]mesulergine from serotonin 5-HT2C receptor in Sprague-Dawley rat brain cortex homogenates incubated for 15 mins by liquid scintillation spectrometry
T1 sequence (P08909 whole entry): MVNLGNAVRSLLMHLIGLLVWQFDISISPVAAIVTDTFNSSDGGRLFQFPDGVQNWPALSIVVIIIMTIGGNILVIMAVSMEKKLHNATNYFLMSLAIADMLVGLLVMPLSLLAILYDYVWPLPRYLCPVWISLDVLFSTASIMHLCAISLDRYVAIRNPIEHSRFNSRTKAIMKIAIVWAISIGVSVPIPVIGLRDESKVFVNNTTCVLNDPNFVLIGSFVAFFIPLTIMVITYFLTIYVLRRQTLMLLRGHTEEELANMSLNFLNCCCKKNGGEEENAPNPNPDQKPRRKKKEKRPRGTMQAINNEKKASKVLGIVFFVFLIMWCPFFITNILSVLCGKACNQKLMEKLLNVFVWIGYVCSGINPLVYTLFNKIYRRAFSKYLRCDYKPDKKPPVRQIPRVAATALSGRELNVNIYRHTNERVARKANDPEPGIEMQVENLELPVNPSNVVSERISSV

[2] = target: T2, 5-hydroxytryptamine receptor 2A (Rattus norvegicus, UniProt P14842); assay: Displacement of [3H]ketanserin from serotonin 5-HT2A receptor in Sprague-Dawley rat brain cortex homogenates incubated for 15 mins by liquid scintillation spectrometry
T2 sequence (P14842 whole entry): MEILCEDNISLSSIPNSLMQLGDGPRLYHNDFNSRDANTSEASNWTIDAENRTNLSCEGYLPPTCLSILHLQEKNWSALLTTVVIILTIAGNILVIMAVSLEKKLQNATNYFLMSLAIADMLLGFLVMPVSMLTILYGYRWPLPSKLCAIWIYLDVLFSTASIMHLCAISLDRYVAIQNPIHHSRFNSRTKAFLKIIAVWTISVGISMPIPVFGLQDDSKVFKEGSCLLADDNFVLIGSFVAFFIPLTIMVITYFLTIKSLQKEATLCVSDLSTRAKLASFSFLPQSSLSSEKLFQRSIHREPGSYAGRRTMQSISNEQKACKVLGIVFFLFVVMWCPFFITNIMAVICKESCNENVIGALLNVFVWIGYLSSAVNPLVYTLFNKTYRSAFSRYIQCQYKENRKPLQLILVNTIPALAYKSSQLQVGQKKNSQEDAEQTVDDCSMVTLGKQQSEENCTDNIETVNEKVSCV

[3] = target: T3, 5-hydroxytryptamine receptor 1A (Rattus norvegicus, UniProt P19327); assay: Displacement of [3H]-8-OH-DPAT from serotonin 5-HT1A receptor in Sprague-Dawley rat brain cortex homogenates incubated for 30 mins by liquid scintillation spectrometry
T3 sequence (P19327 whole entry): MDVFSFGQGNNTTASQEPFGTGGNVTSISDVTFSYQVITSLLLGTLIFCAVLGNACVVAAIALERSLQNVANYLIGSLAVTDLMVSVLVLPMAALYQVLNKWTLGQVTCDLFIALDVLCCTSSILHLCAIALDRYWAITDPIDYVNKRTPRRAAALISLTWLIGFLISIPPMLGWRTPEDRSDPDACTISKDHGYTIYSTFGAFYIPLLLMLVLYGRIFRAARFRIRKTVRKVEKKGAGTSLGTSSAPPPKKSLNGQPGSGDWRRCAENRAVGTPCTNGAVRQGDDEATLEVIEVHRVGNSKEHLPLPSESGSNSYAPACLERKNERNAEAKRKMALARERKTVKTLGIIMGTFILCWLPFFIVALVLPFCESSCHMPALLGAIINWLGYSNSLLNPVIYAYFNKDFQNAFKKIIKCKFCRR

[4] = target: 5-hydroxytryptamine receptor 2A (Rattus norvegicus) (UniProt P14842); settings: Sprague-Dawley, 0.3 uM
Sequence of 5-hydroxytryptamine receptor 2A (Rattus norvegicus) (P14842 whole entry): as the sequence (P14842 whole entry) above

[5] = target: 5-hydroxytryptamine receptor 2A (Rattus norvegicus) (UniProt P14842); assay: Antagonist activity at 5-HT2A receptor in Sprague-Dawley rat ielum assessed as reduction in 5-HT-evoked contraction at 10 uM
[6] = target: T2, 5-hydroxytryptamine receptor 2A; assay: Antagonist activity at 5-HT2A receptor in Sprague-Dawley rat ielum assessed as reduction in 5-HT-evoked contraction; assay type: functional
Outline: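 Ileum segments from CO2-asphyxiated rats, longitudinal contractions recorded isotonically (0.5 g load) in 20 mL Krebs at 37°C gassed with 95% O2/5% CO2; 60 min equilibration, then three additions of 5-HT (10^-5 M) for stable control contractions. Compounds dissolved in DMSO (<0.01%), 10 min contact per concentration. IC50 (50% inhibition of 5-HT contraction) and Emax derived by curve fitting; mean (SEM).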

[7] = target: 5-hydroxytryptamine receptor 2A (Rattus norvegicus) (UniProt P14842); assay: Antagonist activity at 5-HT2A receptor in Sprague-Dawley rat ielum assessed as reduction in 5-HT-evoked contraction relative to control; assay type: functional
[8] = target: 5-hydroxytryptamine receptor 2A (Rattus norvegicus) (UniProt P14842); assay: Agonist activity at 5-HT2A receptor in Sprague-Dawley rat ileum assessed as induction of contraction; assay type: functional
Mus musculus [9] = assay: Antidepressant-like activity in Swiss albino mouse assessed as reduction in immobility time at 15 mg/kg, ip dosed 1 hr before test by forced swimming test; assay type: functional, organism-based
Outline: (§1)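 Male Swiss albino mice (18-24 g). The reference drug was diluted in saline and given ip (10 ml/kg) 1 h before testing. Each mouse swam for 6 min in a cylinder (25 cm high, 10 cm diameter) holding 10 cm of water at 23-25°C. Immobility was timed over the last 4 min. Data are mean ± SEM, analysed by one-way ANOVA with Dunnett's test.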

Mus musculus [10] = assay: Antidepressant-like activity in Swiss albino mouse assessed as reduction in immobility time at 20 mg/kg, ip dosed 1 hr before test by forced swimming test; assay type: functional, organism-based; outline: as §1
[11] = target: 5-hydroxytryptamine receptor 2A (Rattus norvegicus) (UniProt P14842); settings: Sprague-Dawley, 0.1 uM
Mus musculus [12] = assay: Anxiolytic-like activity in Swiss albino mouse assessed as increase in time spent in open arms at 5 mg/kg measured for 5 mins test period by elevated plus maze test; assay type: functional, organism-based
Outline: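 Male Swiss albino mice (18-24 g) were tested in the elevated plus-maze by Lister's method. The reference drug was diluted in saline and given ip (10 ml/kg). Time in open arms was recorded. Results are mean ± SEM, analysed by one-way ANOVA and post hoc test, with the observer blind to treatment.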

Mus musculus [13] = assay: Induction of hypothermia in Swiss albino mouse assessed as reduction in body temperature at 5 mg/kg, ip measured after 30 mins post dose; assay type: functional, organism-based
Outline: (§2)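 Normothermic male Swiss albino mice. Rectal temperature was taken by thermistor thermometer over 180 min (60 min before to 120 min after injection). Initial temperature was the mean of the readings at 60 and 30 min predose. Later readings were at 30, 60, 90 and 120 min, with Δt = final − initial. Data are mean ± SEM, by two-way ANOVA with Bonferroni test.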

Mus musculus [14] = assay: Induction of hypothermia in Swiss albino mouse assessed as reduction in body temperature at 5 mg/kg, ip measured after 60 mins post dose; assay type: functional, organism-based; outline: as §2
Mus musculus [15] = assay: In-vivo 5-HT1A receptor agonist activity in Swiss albino mouse assessed as induction of lower lip retraction by measuring lower lip retraction score at 1 mg/kg, ip dosed 15 mins before test; assay type: functional, organism-based

Row | Structure (SMILES) | Ki [1] [nM] | Ki [2] [nM] | Ki [3] [nM] | also measured
1 | O=C(NCCCN1CCN(c2ccccc2)CC1)c1ccccn1 | 111 | 277 | 104 | 
2 | O=C(NCCN1CCN(c2ccccc2Cl)CC1)c1ccccn1 | 268 | > 10000 | 412 | 
3 | NC1=N[C@H](O)[C@H]2[C@H]3O[C@]4(O)O[C@@H]([C@H](O)[C@@]2(N1)[C@@H]4O)[C@]3(O)CO |  |  |  | inhibition [4]: inactive
4 | O=C(NCCN1CCN(C(c2ccccc2)c2ccc(Cl)cc2)CC1)c1ccccn1 (stereo not given) | 49.8 | 504 | 540 | 
5 | O=C(NCCN1CCN(c2cccc(Cl)c2)CC1)c1ccccn1 | 90.9 | 309 | 267 | 
6 | CN1[C@@H]2CC[C@H]1C[C@@H](OC(=O)C(CO)c1ccccc1)C2 (stereo not given in full) |  |  |  | inhibition [5]: inactive
7 | O=C(NCCCN1CCN(C(c2ccc(F)cc2)c2ccc(F)cc2)CC1)c1ccccn1 |  |  |  | EC50 ([6]; read-out: EC50): 2040 nM; Emax [7]: 68.4%; Activity [8]: inactive
8 | CCOc1ccccc1N1CCN(CCNC(=O)c2ccccn2)CC1 | > 10000 | > 10000 | 55.4 | 
9 | O=C(NCCN1CCN(C(c2ccc(F)cc2)c2ccc(F)cc2)CC1)c1ccccn1 |  |  | > 10000 | 
10 | O=C(NCCCN1CCN(C(=O)c2ccco2)CC1)c1ccccn1 | > 10000 |  | > 10000 | EC50 ([6]; read-out: EC50): 777 nM; Emax [7]: 53.1%; Activity [8]: inactive
11 | N#Cc1ccccc1N1CCN(CCNC(=O)c2ccccn2)CC1 | > 10000 | 616 | 74.8 | 
12 | O=C(NCCCN1CCN(c2cccc(C(F)(F)F)c2)CC1)c1ccccn1 | > 10000 | > 10000 | 17.9 | 
13 | O=C(NCCCN1CCN(c2ccc(Cl)c(Cl)c2)CC1)c1ccccn1 | 9.57 | 90.4 | 181 | EC50 ([6]; read-out: EC50): 770 nM; Emax [7]: 26.7%; Activity [8]: inactive
14 | O=C(NCCN1CCN(c2ccccc2F)CC1)c1ccccn1 | > 10000 | > 10000 | 158 | 
15 | O=C(NCCCN1CCN(c2ccc(F)cc2)CC1)c1ccccn1 | 11.7 | 161 | > 10000 | 
16 | CNCCC(Oc1ccc(C(F)(F)F)cc1)c1ccccc1 (stereo not given) |  |  |  | Activity (Mus musculus [9]): Active; Activity (Mus musculus [10]): Active
17 | O=C(NCCN1CCN(C(=O)c2ccco2)CC1)c1ccccn1 | > 10000 | > 10000 | > 10000 | 
18 | O=C(NCCCN1CCN(c2cccc(Cl)c2)CC1)c1ccccn1 | 101 | 80.7 | 59.5 | 
19 | O=C(NCCCN1CCN(c2ccccc2F)CC1)c1ccccn1 | > 10000 | 327 | 230 | 
20 | O=C(NCCCN1CCN(c2ccccn2)CC1)c1ccccn1 | 140 | > 10000 | 495 | 
21 | O=C(c1ccc(F)cc1)C1CCN(CCn2c(=O)[nH]c3ccccc3c2=O)CC1 |  |  |  | inhibition [11]: Active
22 | O=C(NCCN1CCN(c2ccc(F)cc2)CC1)c1ccccn1 | 79.4 | 241 | 82 | 

Row | Structure (SMILES) | Ki [1] [nM] | Ki [2] [nM] | Ki [3] [nM] | also measured
23 | N#Cc1ccccc1N1CCN(CCCNC(=O)c2ccccn2)CC1 | 128 | > 10000 | 108 | 
24 | O=C(NCCCN1CCN(c2ccccc2Cl)CC1)c1ccccn1 | 1050 | 763 | 71.6 | 
25 | O=C(NCCN1CCN(c2cccc(C(F)(F)F)c2)CC1)c1ccccn1 |  |  |  | EC50 ([6]; read-out: EC50): 161 nM; Emax [7]: 48.4%; Activity [8]: inactive
26 | O=C(NCCN1CCN(c2cccc3ccccc23)CC1)c1ccccn1 | 116 | 91.1 | 20.8 | 
27 | COc1ccc(N2CCN(CCNC(=O)c3ccccn3)CC2)cc1 | > 10000 | 9.33 | 138 | EC50 [6]: Not Active
28 | O=C(NCCCN1CCN(c2ncccn2)CC1)c1ccccn1 | > 10000 | 16.8 | 500 | EC50 ([6]; read-out: EC50): 828 nM; Emax [7]: 32.1%; Activity [8]: inactive
29 | O=C(NCCCN1CCN(C(c2ccccc2)c2ccc(Cl)cc2)CC1)c1ccccn1 (stereo not given) | > 10000 | 725 | 443 | 
30 | O=C1CC2(CCCC2)CC(=O)N1CCCCN1CCN(c2ncccn2)CC1 |  |  |  | Activity (Mus musculus [12]): Active
31 | COc1ccccc1N1CCN(CCCNC(=O)c2ccccn2)CC1 | 128 | > 10000 | 40.1 | 
32 | O=C(NCCCN1CCN(c2cccc3ccccc23)CC1)c1ccccn1 | > 10000 | 213 | 44.1 | 
33 | O=C(NCCCN1CCN(c2ccc(Cl)cc2)CC1)c1ccccn1 | 39.7 | 371 | 68 | 
34 | Cc1ccc(N(CC2=NCCN2)c2cccc(O)c2)cc1 |  |  |  | inhibition [5]: inactive
35 | CCOc1ccccc1N1CCN(CCCNC(=O)c2ccccn2)CC1 | 80 | 119 | 85.6 | 
36 | COc1ccccc1N1CCN(CCNC(=O)c2ccccn2)CC1 | > 10000 | 0.0224 | 599 | EC50 ([6]; read-out: EC50): 4250 nM; Emax [7]: 33.7%; Activity [8]: inactive
37 | O=C(NCCCN1CCN(Cc2ccc3c(c2)OCO3)CC1)c1ccccn1 | > 10000 |  | > 10000 | EC50 ([6]; read-out: EC50): 6480 nM; Emax [7]: 75.5%; Activity [8]: inactive
38 | O=C(NCCN1CCN(c2ccccc2)CC1)c1ccccn1 | > 10000 | 53.2 | 161 | EC50 [6]: Not Active
39 | COc1ccc(N2CCN(CCCNC(=O)c3ccccn3)CC2)cc1 | > 10000 | > 10000 | > 10000 | 
40 | O=C(NCCN1CCN(c2ccccn2)CC1)c1ccccn1 | > 10000 | > 10000 | 32.7 | 
41 | O=C(NCCN1CCN(Cc2ccc3c(c2)OCO3)CC1)c1ccccn1 | 61.2 | > 10000 | > 10000 | 
42 | CCN(CC)C1CCc2cccc(O)c2C1 (stereo not given) |  |  | 0.8 | Activity (Mus musculus [13]): Active; Activity (Mus musculus [14]): Active; Activity (Mus musculus [15]): Active
43 | Cc1cccc(N2CCN(CCNC(=O)c3ccccn3)CC2)c1C | > 10000 | > 10000 | 215 | 
44 | Cc1cccc(N2CCN(CCCNC(=O)c3ccccn3)CC2)c1C | 105 | > 10000 | 88.7 | 
